Calls of active or inactive are those of the source. No cut-off for these calls is given here.
Key:
[1] = test system: BaF3; assay: Antiproliferative activity against mouse BaF3 cells expressing KIT D816V mutant assessed as cell growth inhibition measured after 72 hrs by Alamar Blue assay; details: BaF3, 72 h
[2] = test system: BaF3; assay: Antiproliferative activity against mouse BaF3 cells expressing FLT3-ITD assessed as cell growth inhibition measured after 72 hrs by Alamar Blue assay; details: BaF3, 72 h
[3] = test system: BaF3; assay: Antiproliferative activity against mouse BaF3 cells assessed as cell growth inhibition measured after 72 hrs by Alamar Blue assay; details: BaF3, 72 h
[4] = test system: BaF3; assay: Antiproliferative activity against mouse BaF3 cells expressing Tel-FGFR3 assessed as cell growth inhibition measured after 72 hrs by Alamar Blue assay; details: BaF3, 72 h
[5] = test system: BaF3; assay: Antiproliferative activity against mouse BaF3 cells expressing Trp-MET assessed as cell growth inhibition measured after 72 hrs by Alamar Blue assay; details: BaF3, 72 h
[6] = test system: BaF3; assay: Antiproliferative activity against mouse BaF3 cells expressing Bcr-ABL assessed as cell growth inhibition measured after 72 hrs by Alamar Blue assay; details: BaF3, 72 h
[7] = test system: BaF3; assay: Antiproliferative activity against mouse BaF3 cells expressing ERBB2 V659E mutant assessed as cell growth inhibition measured after 72 hrs by Alamar Blue assay; details: BaF3, 72 h
[8] = test system: BaF3; assay: Antiproliferative activity against mouse BaF3 cells expressing NPM-ALK assessed as cell growth inhibition measured after 72 hrs by Alamar Blue assay; details: BaF3, 72 h
[9] = target: Cyclin-dependent kinase 1 (Homo sapiens) (UniProt P06493); assay: Inhibition of human recombinant GST-fused CDK1 expressed in baculovirus expression system using poly-Glu-Tyr (4:1) as substrate measured after 10 mins in presence of gamma-[33P]-ATP by scintillation counting analysis
In short: (§1)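 GST-fused kinase domains were expressed in baculovirus and purified on glutathione-Sepharose. 10 min at ambient temperature, stopped with EDTA. Filter binding and scintillation counting. IC50 by linear regression of percent inhibition.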

[10] = test system: BaF3; assay: Antiproliferative activity against mouse BaF3 cells expressing PTC3-RET assessed as cell growth inhibition measured after 72 hrs by Alamar Blue assay; details: BaF3, 72 h
[11] = test system: BaF3; assay: Antiproliferative activity against mouse BaF3 cells expressing Tel-IGF-1R assessed as cell growth inhibition measured after 72 hrs by Alamar Blue assay; details: BaF3, 72 h
[12] = target: Fibroblast growth factor receptor 3 (Homo sapiens) (UniProt P22607); assay: Inhibition of human recombinant GST-fused FGFR3 expressed in baculovirus expression system using poly-Glu-Tyr (4:1) as substrate measured after 10 mins in presence of gamma-[33P]-ATP by scintillation counting analysis; in short: as §1
[13] = target: Hepatocyte growth factor receptor (Homo sapiens) (UniProt P08581); assay: Inhibition of human recombinant GST-fused c-MET expressed in baculovirus expression system using poly-Glu-Tyr (4:1) as substrate measured after 10 mins in presence of gamma-[33P]-ATP by scintillation counting analysis; in short: as §1
[14] = target: Vascular endothelial growth factor receptor 2 (Mus musculus, UniProt P35918); assay: Inhibition of mouse recombinant GST-fused VEGFR2 kinase domain expressed in baculovirus expression system using poly-Glu-Tyr (4:1) as substrate measured after 10 mins in presence of gamma-[33P]-ATP by scintillation counting analysis; in short: as §1
[15] = test system: B16-BL6; assay: Antitumor activity against mouse B16-BL6 cells implanted in C57BL/6jNpa mouse assessed as primary tumor growth inhibition by measuring T/C ratio at 100 mg/kg, po qd administered started on day 7 post implantation measured after 21 days; format: functional; details: time 7-21 day
In short: (§2)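 Female C57BL/6JNpa mice, 50000 B16/BL6 cells intradermally in both ear pinnae; primary tumor area (mm²) imaged days 7, 14, 21; randomized day 7 into groups of 5-6, oral dosing in PEG200 or PEG300 vehicle daily (or every 2 days) for 14 days; day 21 cervical lymph nodes weighed, metastasis lysates assayed for TIE-2 by ELISA; T/C ratios.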

[16] = test system: HUVEC; assay: Antiproliferative activity against bFGF-stimulated HUVEC cells assessed as cell growth inhibition measured after 24 hrs by BrdUrd incorporation based spectrophotometric analysis; details: Homo sapiens
[17] = test system: HUVEC; assay: Antiproliferative activity against VEGF-stimulated HUVEC cells assessed as cell growth inhibition measured after 24 hrs by BrdUrd incorporation based spectrophotometric analysis; details: Homo sapiens
[18] = test system: BaF3; assay: Antiproliferative activity against mouse BaF3 cells expressing Tel-PDGFRbeta assessed as cell growth inhibition measured after 72 hrs by Alamar Blue assay; details: BaF3, 72 h
[19] = test system: B16-BL6; assay: Antitumor activity against mouse B16-BL6 cells implanted in C57BL/6jNpa mouse assessed as metastatic tumor growth inhibition by measuring T/C ratio at 100 mg/kg, po qd administered started on day 7 post implantation measured after 21 days relative to control; format: functional; details: time 7-21 day; in short: as §2
[20] = Antitumor activity against rat BN472 cell implanted in Brown-Norway rat assessed as tumor growth inhibition by measuring T/C ratio at 100 mg/kg, po qd measured upto 14 days; format: functional; details: time <= 14 day
In short: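 Female Brown-Norway rats (160-180 g) given 3 mm³ BN472 tumor fragments in mammary fat pads; at about 200 mm², randomized into groups of 7-8 and dosed orally with compound or PEG300 vehicle over 14 days; tumor growth followed, T/C computed; significance by 2-way RM-ANOVA.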

[21] = organism: Mus musculus; assay: Antiangiogenic activity in C57BL/6jNpa mouse harbouring mouse B16-BL6 cells assessed as reduction in iAUEC level by measuring T/C ratio measured after 3 days by DCE-MRI assay; format: functional; details: time 3 day
In short: (§3)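 C57BL/6JNpa mice bearing B16/BL6 cervical lymph-node metastases, at least 8 per group, anaesthetized and given contrast agent; DCE-MRI Ktrans and iAUEC (permeability) and Vp (plasma volume) measured before and again after daily treatment; change per mouse recorded, mean ± SEM, one-way ANOVA with Holm-Sidak comparisons versus vehicle.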

[22] = test system: BN472 cell; assay: Antitumor activity against rat BN472 cell implanted in Brown-Norway rat assessed as reduction in perfused blood vessels at 100 mg/kg, po qd measured upto 14 days by Ki67 staining based microscopic analysis; format: functional, organism-based; details: time <= 14.0 day, in the assay text read “Hoechst dye staining” for “Ki67 staining”
In short: (§4)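 BN472-bearing Brown-Norway rats dosed orally; Hoechst dye i.v. shortly before sacrifice to mark perfused vessels; tumors cryosectioned at 10 micron, blocked in 10 % goat serum/0.1 % Triton X-100, stained with rabbit anti-Ki67 (1:200) or anti-caspase 3 (1:10) and fluorescent secondary antibodies; fluorescence microscopy.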

[23] = organism: Mus musculus; assay: Antiangiogenic activity in C57BL/6jNpa mouse harbouring mouse B16-BL6 cells assessed as reduction in tumor plasma volume measured after 3 days by DCE-MRI assay relative to control; format: functional; design: scale not given: the % may be the effect or the level left; details: time 3 day; in short: as §3
[24] = test system: BN472 cell; assay: Induction of apoptosis in rat BN472 cell implanted in Brown-Norway rat assessed as effect on caspase 3 level at 100 mg/kg, po qd measured upto 14 days by microscopic analysis; format: functional, organism-based; details: time <= 14.0 day
In short: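 BN472 fragments were grown in mammary fat pads of female Brown-Norway rats and dosed orally for 14 days. Hoechst dye was given i.v. 2 min before sacrifice. Excised tumors were cut as 10 micron frozen sections, blocked with 10 % normal goat serum/0.1 % Triton X-100 and stained with rabbit anti-rat caspase 3 (1:10), then a TRITC or FITC secondary. Read by fluorescence microscopy.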

[25] = organism: Mus musculus; assay: Antiangiogenic activity in C57BL/6jNpa mouse harbouring mouse B16-BL6 cells assessed as reduction in K-trans level by measuring T/C ratio measured after 3 days by DCE-MRI assay; format: functional; details: time 3 day; in short: as §3
[26] = organism: Mus musculus; assay: Antiangiogenic activity in C57BL/6jNpa mouse harbouring mouse B16-BL6 cells assessed as reduction in tumor plasma volume by measuring T/C ratio measured after 3 days by DCE-MRI assay; format: functional; details: time 3 day; in short: as §3
[27] = test system: BN472 cell; assay: Antitumor activity against rat BN472 cell implanted in Brown-Norway rat assessed as reduction in perfused blood vessels at 100 mg/kg, po qd measured upto 14 days by Hoechst staining based microscopic analysis; format: functional, organism-based; details: time <= 14.0 day; in short: as §4
[28] = organism: Mus musculus; assay: Antiangiogenic activity in C57BL/6jNpa mouse harbouring mouse B16-BL6 cells assessed as reduction in iAUEC level measured after 3 days by DCE-MRI assay relative to control; format: functional; design: scale not given: the % may be the effect or the level left; details: time 3 day; in short: as §3
[29] = organism: Mus musculus; assay: Antiangiogenic activity in C57BL/6jNpa mouse harbouring mouse B16-BL6 cells assessed as reduction in K-trans level measured after 3 days by DCE-MRI assay relative to control; format: functional; design: scale not given: the % may be the effect or the level left; details: time 3 day; in short: as §3
[30] = test system: B16-BL6; assay: Antitumor activity against mouse B16-BL6 cells implanted in C57BL/6jNpa mouse assessed as metastatic tumor growth inhibition at 100 mg/kg, po qd administered started on day 7 post implantation measured after 21 days relative to control; format: functional, organism-based; details: time 7-21 day; in short: as §2
[31] = test system: B16-BL6; assay: Antitumor activity against mouse B16-BL6 cells implanted in C57BL/6jNpa mouse assessed as primary tumor growth inhibition at 100 mg/kg, po qd administered started on day 7 post implantation measured after 21 days relative to control; format: functional, organism-based; details: time 7-21 day; in short: as §2
[32] = Antitumor activity against rat BN472 cell implanted in Brown-Norway rat assessed as tumor growth inhibition by measuring T/C ratio at 30 mg/kg, po qd measured upto 14 days; format: functional; details: time <= 14 day
In short: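 Female Brown-Norway rats (160–180 g) received 3 mm³ BN472 tumor fragments in the mammary fat pad. Randomized at about 200 mm² tumor, 2–3 weeks after transplant, into groups of 7–8. Oral daily dosing in PEG300 vehicle for 14 days. Tumor growth curves were compared with vehicle. Experiment run twice.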

[33] = test system: Mus musculus; assay: Anti-angiogenesis activity in FVB mouse model assessed as inhibition of VEGF-induced tissue weight at 50 mg/kg, po qd treated for 4 to 6 hrs prior to chamber implantation and continuing for 4 days measured after 24 hrs post last dose; format: functional, organism-based; details: time 5.0 day
In short: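 Chamber model in female FVB mice: VEGF (2 μg/mL) agar/heparin chambers s.c. in flank, oral dosing once daily starting 4-6 h before implantation and continuing 4 days; vascularized tissue harvested and weighed 24 h after final dose; 6 mice per group.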

Cyclin-dependent kinase 1 (Homo sapiens), sequence (P06493 whole entry, looked up, the tested form may be a part): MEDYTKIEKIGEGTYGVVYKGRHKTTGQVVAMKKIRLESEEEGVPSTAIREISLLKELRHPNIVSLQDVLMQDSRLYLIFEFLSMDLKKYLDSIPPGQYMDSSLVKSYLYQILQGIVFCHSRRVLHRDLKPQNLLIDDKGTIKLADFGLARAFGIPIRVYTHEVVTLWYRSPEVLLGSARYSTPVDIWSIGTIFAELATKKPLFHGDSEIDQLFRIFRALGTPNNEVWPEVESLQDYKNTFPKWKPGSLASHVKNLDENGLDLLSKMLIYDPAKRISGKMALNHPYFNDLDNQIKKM
Fibroblast growth factor receptor 3 (Homo sapiens), sequence (P22607 23-806 limits assumed): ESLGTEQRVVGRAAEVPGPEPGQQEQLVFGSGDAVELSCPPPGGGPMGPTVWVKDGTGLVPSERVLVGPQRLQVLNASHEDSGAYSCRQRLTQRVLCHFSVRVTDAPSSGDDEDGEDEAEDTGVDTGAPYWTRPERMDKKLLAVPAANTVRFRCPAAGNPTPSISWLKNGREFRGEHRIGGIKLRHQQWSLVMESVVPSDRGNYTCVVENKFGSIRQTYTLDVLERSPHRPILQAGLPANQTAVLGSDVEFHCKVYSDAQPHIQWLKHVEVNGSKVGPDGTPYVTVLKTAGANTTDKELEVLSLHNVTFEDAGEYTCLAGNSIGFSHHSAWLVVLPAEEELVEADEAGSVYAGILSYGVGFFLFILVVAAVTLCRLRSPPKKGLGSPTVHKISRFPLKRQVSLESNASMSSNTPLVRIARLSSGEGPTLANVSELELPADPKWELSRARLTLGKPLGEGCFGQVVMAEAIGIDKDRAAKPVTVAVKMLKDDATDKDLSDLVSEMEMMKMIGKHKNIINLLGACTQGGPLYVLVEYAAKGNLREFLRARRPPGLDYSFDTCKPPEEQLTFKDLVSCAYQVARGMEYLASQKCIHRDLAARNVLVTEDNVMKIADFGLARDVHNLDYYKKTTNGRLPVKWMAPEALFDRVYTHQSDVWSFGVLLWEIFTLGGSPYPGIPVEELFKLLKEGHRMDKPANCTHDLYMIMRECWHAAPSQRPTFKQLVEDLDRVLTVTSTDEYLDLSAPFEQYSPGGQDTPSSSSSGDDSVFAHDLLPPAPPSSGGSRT
Hepatocyte growth factor receptor (Homo sapiens), sequence (P08581 whole entry, the tested form may be a part): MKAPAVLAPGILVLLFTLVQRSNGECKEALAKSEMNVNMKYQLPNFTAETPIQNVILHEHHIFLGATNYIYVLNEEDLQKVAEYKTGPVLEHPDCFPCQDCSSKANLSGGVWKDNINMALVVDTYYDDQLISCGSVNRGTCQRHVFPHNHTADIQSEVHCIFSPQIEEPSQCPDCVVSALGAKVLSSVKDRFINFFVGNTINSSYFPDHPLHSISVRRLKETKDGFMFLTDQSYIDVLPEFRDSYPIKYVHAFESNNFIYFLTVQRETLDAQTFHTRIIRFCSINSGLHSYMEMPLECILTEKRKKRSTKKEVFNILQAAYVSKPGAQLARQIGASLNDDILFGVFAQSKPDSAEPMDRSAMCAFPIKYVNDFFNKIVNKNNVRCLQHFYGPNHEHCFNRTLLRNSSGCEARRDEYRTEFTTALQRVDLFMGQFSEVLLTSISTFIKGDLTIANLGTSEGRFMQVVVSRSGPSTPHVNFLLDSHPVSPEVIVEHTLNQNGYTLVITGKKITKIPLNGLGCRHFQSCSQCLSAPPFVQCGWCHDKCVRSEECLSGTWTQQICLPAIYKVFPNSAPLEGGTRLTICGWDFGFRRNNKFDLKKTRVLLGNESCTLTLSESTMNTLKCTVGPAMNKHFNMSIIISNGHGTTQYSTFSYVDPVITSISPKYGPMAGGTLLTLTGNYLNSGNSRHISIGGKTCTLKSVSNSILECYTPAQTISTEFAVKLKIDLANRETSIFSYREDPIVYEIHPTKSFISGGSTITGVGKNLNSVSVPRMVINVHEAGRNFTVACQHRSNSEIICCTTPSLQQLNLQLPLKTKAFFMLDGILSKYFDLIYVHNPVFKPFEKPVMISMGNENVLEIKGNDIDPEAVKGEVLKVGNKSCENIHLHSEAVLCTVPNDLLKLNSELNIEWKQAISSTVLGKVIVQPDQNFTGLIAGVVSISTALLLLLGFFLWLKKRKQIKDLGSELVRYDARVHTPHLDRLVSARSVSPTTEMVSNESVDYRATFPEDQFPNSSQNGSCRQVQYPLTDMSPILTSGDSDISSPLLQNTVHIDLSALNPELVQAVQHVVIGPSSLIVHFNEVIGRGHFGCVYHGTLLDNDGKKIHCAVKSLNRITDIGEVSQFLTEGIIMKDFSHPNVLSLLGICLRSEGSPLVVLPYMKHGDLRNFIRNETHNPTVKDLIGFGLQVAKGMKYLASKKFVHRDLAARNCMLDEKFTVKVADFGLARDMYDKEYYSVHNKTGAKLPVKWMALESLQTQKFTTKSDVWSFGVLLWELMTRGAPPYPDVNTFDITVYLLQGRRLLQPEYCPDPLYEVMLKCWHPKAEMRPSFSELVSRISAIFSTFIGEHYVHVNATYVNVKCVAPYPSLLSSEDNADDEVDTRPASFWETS
Vascular endothelial growth factor receptor 2, sequence (P35918 whole entry, the tested form may be a part): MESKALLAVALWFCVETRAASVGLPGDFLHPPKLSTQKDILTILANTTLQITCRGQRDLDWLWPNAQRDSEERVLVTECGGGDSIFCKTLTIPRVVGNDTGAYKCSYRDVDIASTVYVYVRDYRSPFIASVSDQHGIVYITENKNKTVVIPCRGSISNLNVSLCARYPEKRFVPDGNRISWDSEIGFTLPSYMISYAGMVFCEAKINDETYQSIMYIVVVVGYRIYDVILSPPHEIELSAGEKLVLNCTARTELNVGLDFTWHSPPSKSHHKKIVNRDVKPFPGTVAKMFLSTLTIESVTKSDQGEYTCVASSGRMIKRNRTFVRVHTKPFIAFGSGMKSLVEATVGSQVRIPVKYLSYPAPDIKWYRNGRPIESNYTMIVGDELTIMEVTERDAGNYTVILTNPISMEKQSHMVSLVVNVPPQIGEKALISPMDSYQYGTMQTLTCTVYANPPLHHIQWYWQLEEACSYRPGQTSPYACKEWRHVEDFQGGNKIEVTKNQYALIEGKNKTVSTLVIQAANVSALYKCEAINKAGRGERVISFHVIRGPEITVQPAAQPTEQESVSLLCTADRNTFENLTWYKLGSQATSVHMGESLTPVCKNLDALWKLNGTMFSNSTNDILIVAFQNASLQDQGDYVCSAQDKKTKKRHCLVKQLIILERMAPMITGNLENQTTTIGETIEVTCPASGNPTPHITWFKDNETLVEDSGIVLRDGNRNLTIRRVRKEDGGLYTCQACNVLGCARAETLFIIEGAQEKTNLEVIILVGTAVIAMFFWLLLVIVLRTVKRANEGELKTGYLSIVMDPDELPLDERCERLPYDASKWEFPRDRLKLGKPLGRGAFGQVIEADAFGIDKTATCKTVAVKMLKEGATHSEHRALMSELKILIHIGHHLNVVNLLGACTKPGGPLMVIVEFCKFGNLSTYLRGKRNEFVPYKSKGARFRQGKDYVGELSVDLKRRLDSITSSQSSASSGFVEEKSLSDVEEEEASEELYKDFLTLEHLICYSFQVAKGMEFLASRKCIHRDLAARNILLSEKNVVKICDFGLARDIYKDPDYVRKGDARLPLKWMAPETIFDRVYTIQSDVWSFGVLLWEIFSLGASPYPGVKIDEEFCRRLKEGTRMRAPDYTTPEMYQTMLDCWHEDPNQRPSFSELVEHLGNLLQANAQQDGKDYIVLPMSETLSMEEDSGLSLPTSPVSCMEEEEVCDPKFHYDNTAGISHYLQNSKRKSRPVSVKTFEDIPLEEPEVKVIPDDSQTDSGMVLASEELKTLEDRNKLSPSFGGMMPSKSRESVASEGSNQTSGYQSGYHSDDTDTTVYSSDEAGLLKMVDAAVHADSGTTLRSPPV

Compound | IC50 [1] | IC50 [2] | IC50 [3] | IC50 [4] | IC50 [5] | IC50 [6] | IC50 [7] | IC50 [8] | IC50 [10] | IC50 [11] | T/C [15] | IC50 [16] | IC50 [17] | IC50 [18] | T/C [19] | other results
CNC(=O)c1cc(Oc2ccc(NC(=O)Nc3ccc(Cl)c(C(F)(F)F)c3)cc2)ccn1 [SORAFENIB] | 2.8 µM | 0.012 µM | > 10 µM | 2.46 µM | 7.4 µM | 5.82 µM | 4.21 µM | 1.01 µM | 0.078 µM | 3.68 µM | – | – | – | – | – | inhibition [9]: Active; inhibition [12]: Active; inhibition [13]: Active
O=C(Nc1cccc(C(F)(F)F)c1)c1ccccc1NCc1ccncc1 | > 5.5 µM | > 5.5 µM | > 10 µM | > 5.5 µM | > 5.5 µM | > 5.5 µM | 5.6 µM | > 5.5 µM | 2.9 µM | 8.4 µM | 0.35 | > 3 µM | 0.001 µM | 0.019 µM | 0.17 | IC50 [14]: 0.055 µM; T/C [20]: 0.37
Clc1ccc(Nc2nnc(Cc3ccncc3)c3ccccc23)cc1.O=C(O)CCC(=O)O | > 10 µM | > 10 µM | > 10 µM | > 10 µM | > 10 µM | > 10 µM | > 10 µM | > 10 µM | > 10 µM | > 10 µM | 0.44 | > 3 µM | 0.0071 µM | 0.076 µM | 0.34 | T/C [21]: 0.61; Activity [22]: Active; Activity [23]: 33%; Activity [24]: Active; T/C [25]: 0.49; T/C [26]: 0.67; Activity [27]: Active; Activity [28]: 33%; Activity [29]: 51%; Activity [30]: Active; Activity [31]: Active
COc1cc2/c(=N/c3ccc(Br)cc3F)nc[nH]c2cc1OCC1CCN(C)CC1 [VANDETANIB] | – | – | – | – | – | – | – | – | – | – | – | – | – | – | – | T/C [32]: 0.35; Activity [33]: Active

Source: ChEMBL document CHEMBL5252510, “A Novel Potent Oral Series of VEGFR2 Inhibitors Abrogate Tumor Growth by Inhibiting Angiogenesis” (J Med Chem, 2016)
